Results on twelve compounds are retold here after ChEMBL document CHEMBL1145772, “Antiinflammatory, gastrosparing, and antiplatelet properties of new NO-donor esters of aspirin” (J Med Chem, 2003).

A short description of data set [1]: Percent unaltered compound in human serum after 1 min of incubation. Format: ADME. The following applies: read-out: Unaltered compound. The gist of the method: (§1)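 Compound is incubated in human serum at 37 °C for 1 min or 1 h. Samples are then deproteinized with acetonitrile containing 0.1% TFA and centrifuged at 9600g for 10 min. The remaining intact compound is quantified by reversed-phase HPLC on an RP-18 column at 40 °C, using a 25–80% acetonitrile/0.1% TFA gradient, with UV detection at 224 nm.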

Data set [2] is described as follows: Percent unaltered compound in human serum after 1 hr of incubation. Format: ADME. The following applies: read-out: Unaltered compound. The gist of the method: as §1
The species named for data set [3] is Homo sapiens. The experiment in a line: Inhibition of ADP-induced human platelet rich plasma aggregation at 50 uM concentration. In kind it is functional. Summed up:
(§2)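 Human platelet-rich plasma is prepared from citrated venous blood of drug-free healthy volunteers (at least 2 weeks) by spinning at 200g for 20 min. Compound is added 10 min before the agonist, either ADP or collagen at […]. Light-transmission aggregation is recorded under stirring at 1000 rpm, 37 °C, for 5 min. Inhibition is expressed relative to vehicle (<0.5% DMSO) controls. The top concentration is 50 µM. pIC50 is fitted by nonlinear regression when inhibition exceeds 50%.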

The species named for data set [4] is Homo sapiens. The data set is described as follows: Inhibition of collagen-induced human platelet rich plasma aggregation at 50 uM concentration. Format: functional. Summed up: as §2
The species named for data set [5] is Homo sapiens. The data set is described as follows: Inhibition of collagen-induced human platelet rich plasma aggregation. In kind it is functional. The gist of the method:
as §2

Data set [6] can be described thus: NO release in the presence of 1:5 molar excess of L-cysteine, value expressed as % mol/mol of NO2-. Summed up:
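Compound is dissolved in pH 7.4 buffered water/methanol and incubated for 1 h at 37 °C with a 1:5 molar excess of L-cysteine (5 × 10^-4 M). Griess reagent is added, and absorbance at 540 nm is read after 10 min at room temperature. Nitrite is reported as % mol/mol, mean ± SEM.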

Data set [7] is filed under the species Homo sapiens. The data set is described as follows: Inhibition of collagen-induced human platelet rich plasma aggregation at 50 uM concentration in presence of 40 uM HbO2. In kind it is functional. The gist of the method:
(§3)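 Aggregation of human PRP is triggered by ADP or by collagen at […], and read by light transmission (stirring, 37 °C, 5 min). Compound is given 10 min before the agonist. The NO scavenger oxyhaemoglobin or the sGC inhibitor ODQ (100 µM) is included to probe NO/sGC involvement. The value is % inhibition versus vehicle control at the top tested concentration of 50 µM.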

For data set [8], the species on record is Homo sapiens. The data set is described as follows: Inhibition of collagen-induced human platelet rich plasma aggregation at 50 uM concentration in presence of 100 uM ODQ. In kind it is functional. Summed up: as §3
The species entered for data set [9] is Homo sapiens. The experiment in a line: Inhibition of ADP-induced human platelet rich plasma aggregation at 50 uM concentration in presence of 100 uM ODQ. Format: functional. Summed up: as §3
For data set [10], the species on record is Homo sapiens. The experiment in a line: Inhibition of ADP-induced human platelet rich plasma aggregation at 50 uM concentration in presence of 40 uM HbO2. Format: functional. The gist of the method: as §3

The term inhibition denotes the share of the control response that was lost under treatment. A higher inhibition goes with a response far below the control. Turning to `CC(=O)Oc1ccccc1C(=O)OCc1nonc1C#N`, the remaining at 1 min in data set [1] was 0%. The remaining at 1 h in data set [2] came out at 0%. For the same compound, the inhibition at 50 µM in the data set filed under Homo sapiens [3] worked out at 14.8%; in the data set listed under Homo sapiens [4], 27.9%.
In general, Inhibition refers to the share of the control response that was lost under treatment. With `CC(=O)Oc1ccccc1C(=O)OCc1no[n+]([O-])c1C`, the remaining at 1 min in data set [1] was found to be 2.5%. The compound further came in with an Inhibition in the data set listed under Homo sapiens [5] of 18.6%. Further, the NO release in data set [6] stood at 0. In [2], the remaining at 1 h stood at 0%. In addition, the inhibition at 50 µM in the data set filed under Homo sapiens [3] was 17.8%.
Consider `CC(=O)Oc1ccccc1C(=O)OCCCOc1no[n+]([O-])c1S(=O)(=O)c1ccccc1`, for which the remaining at 1 min in data set [1] was found to be 43.7%. Also, the NO release in data set [6] is 37.1. In [2], the remaining at 1 h was found to be 9.3%.
In the case of `CC(=O)Oc1ccccc1C(=O)OCCCOc1no[n+]([O-])c1-c1ccccc1`, the remaining at 1 min in data set [1] was 38.8%. Besides, the NO release in data set [6] was found to be 0.35. Further, the remaining at 1 h in [2] was determined as 3.8%.
As for `CC(=O)Oc1ccccc1C(=O)OCCCOc1nonc1S(=O)(=O)c1ccccc1`, the remaining at 1 min in data set [1] worked out at 47.6%. Further, the remaining at 1 h in [2] is 8.1%. Moreover, the inhibition at 50 µM in the data set filed under Homo sapiens [3] came to 3.3%; in the data set listed under Homo sapiens [4], 14.8%.
Consider `CC(=O)Oc1ccccc1C(=O)OCCCO[N+](=O)[O-]`, for which, in data set [1], the remaining at 1 min stood at 0%. Further, the NO release in [6] was 0.18. Moreover, the remaining at 1 h in data set [2] is 0%. Besides, the inhibition at 50 µM was found to be 18.3% in the data set listed under Homo sapiens [3] and 12.3% in the data set filed under Homo sapiens [4].
Regarding `CC(=O)Oc1ccccc1C(=O)OCc1no[n+]([O-])c1C(N)=O`, the Inhibition in the data set listed under Homo sapiens [7] was 14.4%; in the data set filed under Homo sapiens [8], 18.5%; in the data set listed under Homo sapiens [9], 22.6%; in the data set filed under Homo sapiens [10] it was 28.6%. Besides, in data set [1], the remaining at 1 min amounted to 0%. The NO release in [6] was determined as 3.8. Further, the remaining at 1 h in [2] was determined as 0%.
In the case of `CCCOC(=O)c1ccccc1OC(C)=O`, the remaining at 1 min in data set [1] amounted to 0%. Also, in data set [2], the remaining at 1 h came to 0%. Further, the inhibition at 50 µM in the data set filed under Homo sapiens [3] stood at 18.1%; in the data set filed under Homo sapiens [4] it was 14.4%.
Consider `CC(=O)Oc1ccccc1C(=O)OCc1no[n+]([O-])c1C#N`, for which the remaining at 1 min in data set [1] stood at 0%. Further, in [6], the NO release is 32.3. The remaining at 1 h in data set [2] amounted to 0%.
Take `CC(=O)Oc1ccccc1C(=O)OCc1nonc1C`: the remaining at 1 min in data set [1] was 0%. For the same compound, the remaining at 1 h in data set [2] was determined as 0%. The values for the inhibition at 50 µM in the data set listed under Homo sapiens [3] and in the data set filed under Homo sapiens [4] were 23.2% and 1.5%, respectively.
For the compound `CC(=O)Oc1ccccc1C(=O)OCCCOc1nonc1-c1ccccc1`, the remaining at 1 min in [1] was determined as 39.3%. Also, the remaining at 1 h in data set [2] amounted to 3.9%. The inhibition at 50 µM came out at 16.9% in the data set listed under Homo sapiens [3] and 0.7% in the data set listed under Homo sapiens [4].
In the case of `CC(=O)Oc1ccccc1C(=O)OCc1nonc1C(N)=O`, the remaining at 1 min in data set [1] was 0%. In data set [2], the remaining at 1 h was 0%. Also, the inhibition at 50 µM was 7.6% in the data set listed under Homo sapiens [3] and 16.7% in the data set filed under Homo sapiens [4].
